This note sets out measurements from ChEMBL document CHEMBL1121953, “Carbon-7 substituted actinomycin D analogues as improved antitumor agents: synthesis and DNA-binding and biological properties” (J Med Chem, 1982).

Each structure is given as a SMILES string. ≈ marks a conversion by molar mass, not a printed value.

By ILS is commonly meant how much longer treated animals lived than controls.

The species named for series [1] is Homo sapiens. In words: In vitro growth inhibitory activity against human lymphoblastic leukemia cells. The class given is functional. The note with it: read-out: ID50 (the source's name). The method in brief:
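CCRF-CEM human lymphoblastic leukemia cells in log-phase growth; compounds dissolved in Me₂SO, final growth medium 1% Me₂SO.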

Series [2] is described as follows: In vitro growth inhibitory activity for effect on melting temperature of DNA was determined. In outline:
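DNA thermal denaturation; ΔTm = Tm of DNA-drug complex minus Tm of DNA. Drug 1.4×10⁻⁴ M, DNA (P) 1.4×10⁻³ M in 0.01 M phosphate buffer pH 7.0 with 5×10⁻³ M EDTA and 5% dimethyl sulfoxide.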

Series [3] in a line: Therapeutic Index measured as the MTD/MED ratio compared to that of compound 4. The note with it: read-out: Therapeutic index. The method in brief:
(§1)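 Therapeutic index is MTD/MED, with ip dosing in 10% dimethyl sulfoxide-saline on a qd 1-4 or q4d 1, 5, 9 schedule. MED is the dose giving a 40% increase in life span over control in P-388-bearing mice. MTD is the LD10 in tumor-free male CDF1 mice (18-23 g) over 21 days, read from a log dose vs. percent mortality plot and averaged over 2-3 experiments.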

Series [4] is described as follows: Therapeutic Index measured as the MTD/MED ratio compared to that of compound 3. The note with it: read-out: Therapeutic index. The method in brief: as §1
The test system of series [5] is P388. In words: Antitumor activity against P-388 lymphocytic leukemia in CDF1 hybrid male mice measured as percent increase in (1.2 mg/kg),ip. The class given is functional, Mus musculus. The method in brief: (§2)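 Male CDF1 mice (18-23 g) were inoculated ip with 10⁶ P-388 cells on day 0. Drug was given ip in 10% dimethyl sulfoxide-saline on days 1, 5 and 9. Test solutions were kept at 0-4 °C, protected from light, and checked periodically for stability and homogeneity by TLC and HPLC. Read-out was survival, median survival time, increase in life span and tumor-free cures per 7 animals.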

Series [6] deals with P388. In words: Number of mice with P-388 lymphocytic leukemia cured( 1.2 mg/kg),ip; 3/7. The format is functional, Mus musculus. The method in brief:
as §2

The subject of series [7] is P388. In words: Minimum effective dose was determined compared to 7-(2,3-Epoxypropoxy)-actinomycin D against P-388 leukemia in mice(3 days). More on the design: unit: mg/kg. The class given is functional, Mus musculus. The method in brief:
(§3)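 MED was the dose (mg/kg) giving a 40% increase in life span over control in mice bearing ip P-388 leukemia. Drug was given ip in 10% dimethyl sulfoxide-saline on a q4d 1, 5, 9 (three injections) or qd 1-4 (four injections) schedule.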

Series [8] concerns P388. In words: Antitumor activity against P-388 lymphocytic leukemia in CDF1 hybrid male mice measured as median survival time ( 0.6 mg/kg),ip. The format is functional, Mus musculus. In outline:
as §2

Series [9] deals with P388. In words: Number of mice with P-388 lymphocytic leukemia cured( 0.3 mg/kg),ip; 1/7. The format is functional, Mus musculus. In outline: as §2
Series [10] concerns P388. The series can be described thus: Antitumor activity against P-388 lymphocytic leukemia in CDF1 hybrid male mice measured as median survival time ( 0.3 mg/kg),ip. The format is functional, Mus musculus. The method in brief:
as §2

The test system of series [11] is P388. The series can be described thus: Antitumor activity against P-388 lymphocytic leukemia in CDF1 hybrid male mice measured as median survival time ( 2.4 mg/kg),ip. The class given is functional, Mus musculus. In outline:
as §2

The test system of series [12] is P388. The series can be described thus: Number of mice with P-388 lymphocytic leukemia cured( 2.4 mg/kg),ip; 2/7. The class given is functional, Mus musculus. The method in brief:
as §2

Series [13] relates to P388. In words: Antitumor activity against P-388 lymphocytic leukemia in CDF1 hybrid male mice measured as percent increase in lifespan( 2.4 mg/kg),ip. The note with it: Mus musculus. The class given is functional. In outline: as §2
Series [14] concerns P388. In words: Number of mice with P-388 lymphocytic leukemia cured.( 0.15 mg/kg),ip; 0/7. The class given is functional, Mus musculus. In outline:
as §2

Series [15] relates to P388. The series can be described thus: Minimum effective dose was compared to 7-(2,3-Epoxypropoxy)-actinomycin D against P-388 leukemia in mice(4 days). The class given is functional, Mus musculus. In outline: as §3
Series [16] has as its system P388. The series can be described thus: Antitumor activity against P-388 lymphocytic leukemia in CDF1 hybrid male mice measured as percent increase in lifespan(1.8 mg/kg),ip. The format is functional, Mus musculus. The method in brief:
as §2

Series [17] concerns P388. In words: Antitumor activity against P-388 lymphocytic leukemia in CDF1 hybrid male mice measured as median survival time (1.8 mg/kg),ip. The format is functional, Mus musculus. In outline:
as §2

In series [18] the test system is P388. The series can be described thus: Antitumor activity against P-388 lymphocytic leukemia in CDF1 hybrid male mice measured as median survival time ( 0.15 mg/kg),ip. The format is functional, Mus musculus. The method in brief: as §2
The subject of series [19] is P388. The series can be described thus: Number of mice with P-388 lymphocytic leukemia cured.( 1.8 mg/kg),ip; 3/7. The format is functional, Mus musculus.
In series [20] the test system is P388. In words: Antitumor activity against P-388 lymphocytic leukemia in CDF1 hybrid male mice measured as median survival time ( 1.2 mg/kg),ip. The format is functional, Mus musculus. In outline:
as §2

The test system of series [21] is P388. The series can be described thus: Number of mice with P-388 lymphocytic leukemia cured( 0.6 mg/kg),ip; 1/7. The format is functional, Mus musculus. The method in brief: as §2
In series [22] the test system is P388. In words: Antitumor activity against P-388 lymphocytic leukemia in CDF1 hybrid male mice measured as percent increase in lifespan( 0.15 mg/kg),ip. The format is functional. The note with it: Mus musculus. The method in brief:
as §2

Series [23] has as its system P388. The series can be described thus: Maximum tolerated dose was compared to 7-(2,3-Epoxypropoxy)-actinomycin D against P-388 leukemia in mice(3 days). The class given is functional, Mus musculus. In outline: (§4)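 Tumor-free male CDF1 mice (18-23 g) received a broad dose range ip in 10% dimethyl sulfoxide-saline, either on days 1, 5, 9 (three injections) or on 4 successive days (qd 1-4). Deaths were recorded over 21 days. MTD was the dose lethal to 10% (LD10), taken from a plot of log dose vs percent mortality. Average of two experiments.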

For series [24], the system named is P388. The series can be described thus: Antitumor activity against P-388 lymphocytic leukemia in CDF1 hybrid male mice measured as percent increase in lifespan( 0.3 mg/kg),ip. The class given is functional. The note with it: Mus musculus. The method in brief:
as §2

For series [25], the system named is P388. The series can be described thus: Antitumor activity against P-388 lymphocytic leukemia in CDF1 hybrid male mice measured as percent increase in lifespan( 0.6 mg/kg),ip. The format is functional. The note with it: Mus musculus. In outline: as §2
In series [26] the test system is P388. In words: Maximum tolerated dose was compared to 7-(2,3-Epoxypropoxy)-actinomycin D against P-388 leukemia in mice(4 days). The format is functional, Mus musculus. In outline:
as §4

With `CCN(CC)C(=O)c1c2nc3c(C(=O)N(CC)CC)cc(OCC(O)CO)c(C)c3oc-2c(C)c(=O)c1N` (configuration not stated), the IC50 in series [1] was roughly 10 µg/mL (≈ 18.9 µM). For the same compound, the DNA melting temperature shift (ΔTm) in series [2] was found to be 0 °C.

With `Cc1c2oc3c(C)c(O)c(N)c(C(=O)N[C@H]4C(=O)N[C@@H](C(C)C)C(=O)N5CCC[C@H]5C(=O)N(C)CC(=O)N(C)[C@H](C(C)C)C(=O)O[C@H]4C)c3nc-2c(C(=O)N[C@@H]2C(=O)N[C@H](C(C)C)C(=O)N3CCC[C@@H]3C(=O)N(C)CC(=O)N(C)[C@@H](C(C)C)C(=O)O[C@@H]2C)cc1=O`, the DNA melting temperature shift (ΔTm) in [2] turned out to be 6.7 °C.

For `Cc1c2oc3c(C)c(OCC4CO4)cc(C(=O)N[C@@H]4C(=O)N[C@H](C(C)C)C(=O)N5CCC[C@H]5C(=O)N(C)CC(=O)N(C)[C@@H](C(C)C)C(=O)O[C@@H]4C)c3nc-2c(C(=O)N[C@@H]2C(=O)N[C@H](C(C)C)C(=O)N3CCC[C@H]3C(=O)N(C)CC(=O)N(C)[C@@H](C(C)C)C(=O)O[C@@H]2C)c(N)c1=O` (some centres not stated) [listing 1 of 2 here], the selectivity ratio stood at 43 in [3] and 72 in [4].

On to `Cc1c2oc3c(C)c(OCC4CO4)cc(C(=O)N[C@@H]4C(=O)N[C@H](C(C)C)C(=O)N5CCC[C@H]5C(=O)N(C)CC(=O)N(C)[C@@H](C(C)C)C(=O)O[C@@H]4C)c3nc-2c(C(=O)N[C@@H]2C(=O)N[C@H](C(C)C)C(=O)N3CCC[C@H]3C(=O)N(C)CC(=O)N(C)[C@@H](C(C)C)C(=O)O[C@@H]2C)c(N)c1=O` (some centres not stated) [listing 2 of 2 here], for which the ILS came out at 291% in [5] and 300% in series [16]. For the same compound, the Cure stood at 3 in series [6]; 1 in [9]; 2 in series [12]; 0 in [14]; 3 in [19]; 1 in series [21]. The figures for the MED in series [7] and in series [15] were 0.05 and 0.0375, respectively. The MST in [8] stood at 41 days; in [10], 40 days; in series [11], 26 days; in series [17], 44 days; in series [18] it was 29 days; in [20], 43 days. The compound also showed an ILS at 2.4 mg/kg in [13] of 136%. Besides, in [1], the IC50 came to 0.009 µg/mL (≈ 0.00678 µM). Further, the increase in life span (ILS) at 0.15 mg/kg in series [22] is 164%. Moreover, the MTD in [23] is on record as 3.6; in [26], 1.6. The compound also had an ILS at 0.3 mg/kg in [24] of 263%. Moreover, the ILS at 0.6 mg/kg in series [25] amounted to 255%.

Regarding `CCN(CC)C(=O)c1c2nc3c(C(=O)N(CC)CC)cc(OCC4CO4)c(C)c3oc-2c(C)c(=O)c1N` (configuration not stated), the IC50 in series [1] is 9 µg/mL (≈ 17.6 µM). The DNA melting temperature shift (ΔTm) in series [2] amounted to 0 °C.

Turning to `Cc1c2oc3c(C)c(OCC(O)CO)cc(C(=O)N[C@@H]4C(=O)N[C@H](C(C)C)C(=O)N5CCC[C@H]5C(=O)N(C)CC(=O)N(C)[C@@H](C(C)C)C(=O)O[C@@H]4C)c3nc-2c(C(=O)N[C@@H]2C(=O)N[C@H](C(C)C)C(=O)N3CCC[C@H]3C(=O)N(C)CC(=O)N(C)[C@@H](C(C)C)C(=O)O[C@@H]2C)c(N)c1=O` (some centres not stated), the selectivity ratio was 6 in series [3] and 12 in series [4].
